ChEMBL document CHEMBL1926642, “Relevance of the C-5 position to schweinfurthin induced cytotoxicity” (2011)

Tests used:
Assay type in all cases: functional
RPMI-8226 = assay: Growth inhibition of human RPMI8226 cells after 48 hrs by sulforhodamine B assay; details: RPMI-8226, 48 h
[1] = Growth inhibition of human Hs 578T cells after 48 hrs by sulforhodamine B assay
T47D = assay: Growth inhibition of human T47D cells after 48 hrs by sulforhodamine B assay
NCI-H460 = assay: Growth inhibition of human NCI-H460 cells after 48 hrs by sulforhodamine B assay; details: NCI-H460, 48 h
OVCAR-4 = assay: Growth inhibition of human OVCAR4 cells after 48 hrs by sulforhodamine B assay; details: OVCAR-4, 48 h
SK-MEL-2 = assay: Growth inhibition of human SK-MEL-2 cells after 48 hrs by sulforhodamine B assay; details: SK-MEL-2, 48 h
HL-60(TB) = assay: Growth inhibition of human HL-60(TB) cells after 48 hrs by sulforhodamine B assay; details: HL-60, 48 h
Summary of the method: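 Run in the NCI 60 cell-line screen as the full 5-dose assay that follows initial single-dose testing; GI50 is read from the dose series.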

SF-295 = assay: Growth inhibition of human SF295 cells after 48 hrs by sulforhodamine B assay; details: SF-295, 48 h
SK-OV-3 = assay: Growth inhibition of human SKOV3 cells after 48 hrs by sulforhodamine B assay; details: SK-OV-3, 48 h
SK-MEL-5 = assay: Growth inhibition of human SK-MEL-5 cells after 48 hrs by sulforhodamine B assay; details: SK-MEL-5, 48 h
HCT-15 = assay: Growth inhibition of human HCT15 cells after 48 hrs by sulforhodamine B assay; details: HCT-15, 48 h
HCT-116 = assay: Growth inhibition of human HCT116 cells after 48 hrs by sulforhodamine B assay; details: HCT-116, 48 h
TK-10 = assay: Growth inhibition of human TK10 cells after 48 hrs by sulforhodamine B assay; details: TK-10, 48 h
KM12 = assay: Growth inhibition of human KM12 cells after 48 hrs by sulforhodamine B assay; details: KM12, 48 h
IGROV-1 = assay: Growth inhibition of human IGROV1 cells after 48 hrs by sulforhodamine B assay; details: IGROV-1, 48 h
HOP-62 = assay: Growth inhibition of human HOP62 cells after 48 hrs by sulforhodamine B assay; details: HOP-62, 48 h
OVCAR-8 = assay: Growth inhibition of human OVCAR8 cells after 48 hrs by sulforhodamine B assay; details: OVCAR-8, 48 h
UO-31 = assay: Growth inhibition of human UO31 cells after 48 hrs by sulforhodamine B assay; details: UO-31, 48 h
EKVX = assay: Growth inhibition of human EKVX cells after 48 hrs by sulforhodamine B assay
NCI-H226 = assay: Growth inhibition of human NCI-H226 cells after 48 hrs by sulforhodamine B assay; details: NCI-H226, 48 h
OVCAR-3 = assay: Growth inhibition of human OVCAR3 cells after 48 hrs by sulforhodamine B assay; details: OVCAR-3, 48 h
NCI-H23 = assay: Growth inhibition of human NCI-H23 cells after 48 hrs by sulforhodamine B assay; details: NCI-H23, 48 h
NCI-H322M = assay: Growth inhibition of human NCI-H322M cells after 48 hrs by sulforhodamine B assay
HCC 2998 = assay: Growth inhibition of human HCC2998 cells after 48 hrs by sulforhodamine B assay; details: HCC 2998, 48 h
CCRF-CEM = assay: Growth inhibition of human CCRF-CEM cells after 48 hrs by sulforhodamine B assay
MOLT-4 = assay: Growth inhibition of human MOLT4 cells after 48 hrs by sulforhodamine B assay; details: MOLT-4, 48 h
SN12C = assay: Growth inhibition of human SN12C cells after 48 hrs by sulforhodamine B assay
K562 = assay: Growth inhibition of human K562 cells after 48 hrs by sulforhodamine B assay; details: K562, 48 h
U-251 = assay: Growth inhibition of human U251 cells after 48 hrs by sulforhodamine B assay; details: U-251, 48 h
MDA-MB-231 = assay: Growth inhibition of human MDA-MB-231/ATCC cells after 48 hrs by sulforhodamine B assay; details: MDA-MB-231, 48 h
CAKI-1 = assay: Growth inhibition of human Caki1 cells after 48 hrs by sulforhodamine B assay; details: CAKI-1, 48 h
OVCAR-5 = assay: Growth inhibition of human OVCAR5 cells after 48 hrs by sulforhodamine B assay; details: OVCAR-5, 48 h
[2] = read-out: pLC50 (the source's name) (converted)

## COc1cc(/C=C/c2ccc3c(c2)C[C@@H]2C(C)(C)[C@H](O)CC[C@@]2(C)O3)cc(O)c1C/C=C(\C)CCC=C(C)C
RPMI-8226
  GI50: 3.09 µM
  LC50: > 100 µM
RPMI-8226; read-out: pTGI (converted)
  TGI: 14.5 µM
[1]
  GI50: 8.71 µM
[1]; [2]
  CC50: > 100 µM
[1]; read-out: pTGI (converted)
  TGI: 93.3 µM
T47D
  GI50: 20.9 µM
  LC50: > 100 µM
T47D; read-out: pTGI (converted)
  TGI: 58.9 µM
NCI-H460
  GI50: 7.41 µM
  LC50 (concentration killing 50% of cells): 55 µM
NCI-H460; read-out: pTGI (converted)
  TGI: 21.9 µM
OVCAR-4
  GI50: 20.9 µM
  LC50: > 100 µM
OVCAR-4; read-out: pTGI (converted)
  TGI: 83.2 µM
SK-MEL-2
  GI50: 15.8 µM
  LC50: 81.3 µM
SK-MEL-2; read-out: pTGI (converted)
  TGI: 35.5 µM
HL-60(TB)
  GI50: 13.8 µM
HL-60(TB); [2]
  CC50: > 100 µM
HL-60(TB); read-out: pTGI (converted)
  TGI: 57.5 µM
SF-295
  LC50: 38.9 µM
SF-295; read-out: GI50
  GI50: 1.66 µM
SF-295; read-out: pGI50 (converted)
  GI50: 1.66 µM
SF-295; read-out: pTGI (converted)
  TGI: 5.89 µM
SK-OV-3
  GI50: 22.9 µM
  LC50: > 100 µM
SK-OV-3; read-out: pTGI (converted)
  TGI: > 100 µM
SK-MEL-5
  GI50: 8.71 µM
  LC50: 49 µM
SK-MEL-5; read-out: pTGI (converted)
  TGI: 21.4 µM
HCT-15
  GI50: 6.31 µM
  LC50: 58.9 µM
HCT-15; read-out: pTGI (converted)
  TGI: 20.9 µM
HCT-116
  GI50: 7.76 µM
  LC50: 45.7 µM
HCT-116; read-out: pTGI (converted)
  TGI: 20.4 µM
TK-10
  GI50: 29.5 µM
  LC50: > 100 µM
TK-10; read-out: pTGI (converted)
  TGI: 79.4 µM
KM12
  GI50: 2.63 µM
  LC50: 21.9 µM
KM12; read-out: pTGI (converted)
  TGI: 6.46 µM
IGROV-1
  GI50: 14.5 µM
  LC50: 70.8 µM
IGROV-1; read-out: pTGI (converted)
  TGI: 31.6 µM
HOP-62
  GI50: 6.17 µM
  LC50: 52.5 µM
HOP-62; read-out: pTGI (converted)
  TGI: 20 µM
OVCAR-8
  GI50: 25.1 µM
  LC50: > 100 µM
OVCAR-8; read-out: pTGI (converted)
  TGI: 74.1 µM
UO-31
  GI50: 5.01 µM
  LC50: 64.6 µM
UO-31; read-out: pTGI (converted)
  TGI: 20 µM
EKVX
  GI50: 14.5 µM
  LC50 (50% lethal concentration): > 100 µM
EKVX; read-out: pTGI (converted)
  TGI: 57.5 µM
NCI-H226
  GI50: 22.9 µM
  LC50: > 100 µM
NCI-H226; read-out: pTGI (converted)
  TGI: 56.2 µM
OVCAR-3
  GI50: 17.4 µM
  LC50: 66.1 µM
OVCAR-3; read-out: pTGI (converted)
  TGI: 33.9 µM
NCI-H23
  GI50: 15.1 µM
  LC50: 60.3 µM
NCI-H23; read-out: pTGI (converted)
  TGI: 30.2 µM
NCI-H322M
  GI50: 26.3 µM
  LC50: > 100 µM
NCI-H322M; read-out: pTGI (converted)
  TGI: 87.1 µM
HCC 2998
  GI50: 15.8 µM
  LC50: 85.1 µM
HCC 2998; read-out: pTGI (converted)
  TGI: 37.2 µM
CCRF-CEM
  GI50: 8.32 µM
  LC50: > 100 µM
CCRF-CEM; read-out: pTGI (converted)
  TGI: > 100 µM
MOLT-4
  GI50: 5.01 µM
  LC50: > 100 µM
MOLT-4; read-out: pTGI (converted)
  TGI: 38.9 µM
SN12C
  GI50: 18.2 µM
  LC50: 70.8 µM
SN12C; read-out: pTGI (converted)
  TGI: 36.3 µM
K562
  GI50: 5.5 µM
  LC50: > 100 µM
K562; read-out: pTGI (converted)
  TGI: 33.9 µM
U-251
  GI50: 5.62 µM
  LC50: 63.1 µM
U-251; read-out: pTGI (converted)
  TGI: 22.4 µM
MDA-MB-231
  GI50: 10 µM
MDA-MB-231; [2]
  CC50: 95.5 µM
MDA-MB-231; read-out: pTGI (converted)
  TGI: 30.9 µM
CAKI-1
  GI50: 5.37 µM
  LC50: 67.6 µM
CAKI-1; read-out: pTGI (converted)
  TGI: 20 µM
OVCAR-5
  GI50: 27.5 µM
  LC50: > 100 µM
OVCAR-5; read-out: pTGI (converted)
  TGI: 79.4 µM
